{"data": "Results from different studies", "target": "MAP/microtubule affinity-regulating kinase 3 (MARK3, Homo sapiens, UniProt P27448)"}
{"SMILES": "C[C@@H]1CN(c2cc(-c3nn(C)c4ccc(OC5(C)CC5)cc34)ncn2)C[C@H](C)O1", "observed": "cell-free assay", "technique": "competition with immobilised ligand", "tested at": "1 µM", "remaining binding [%]": 100}
{"SMILES": "N[C@H]1CCN(c2nccc(-c3cnn4ncccc34)n2)C1", "observed": "binding", "tested at": "1 µM", "remaining binding [%]": 57}
{"SMILES": "COc1ncc2cc3ccccc3nc2c1C#N", "observed": "cell-free assay", "technique": "competition with immobilised ligand", "tested at": "5 µM", "remaining binding [%]": 100}
{"SMILES": "F[C@@H]1CCN(c2nccc(-c3cnn4ncccc34)n2)C1", "observed": "binding", "tested at": "1 µM", "remaining binding [%]": 100}
{"SMILES": "FC(F)(F)Oc1cccc(-c2cnc3ccc(-c4ccncc4)nn23)c1", "observed": "cell-free assay", "technique": "competition with immobilised ligand", "tested at": "5 µM", "remaining binding [%]": 97}
{"SMILES": "O=C(Nc1ccc(Oc2ccc(F)cc2)cc1)N1CCc2ncccc2[C@H]1c1ccc(F)cc1", "observed": "cell-free assay", "technique": "competition with immobilised ligand", "tested at": "1 µM", "remaining binding [%]": 100}
{"SMILES": "O=C(NCC1CCOCC1)c1n[nH]cc1NC(=O)c1c(F)cccc1F", "observed": "binding", "technique": "competition with immobilised ligand", "tested at": "1 µM", "remaining binding [%]": 100}
{"SMILES": "O=C(NCc1ncc(C(F)(F)F)cc1Cl)c1ccc2c(c1)C1(CCS(=O)(=O)CC1)[C@H](C1CC1)N2S(=O)(=O)c1ccc(F)cc1", "observed": "cell-free assay", "technique": "competition with immobilised ligand", "tested at": "1 µM", "remaining binding [%]": 89}
{"SMILES": "O=C(c1ccc(Nc2ncc(Cl)c(-c3cc4ccccc4s3)n2)cc1)N1CCC(N2CCCC2)CC1", "observed": "binding", "technique": "competition with immobilised ligand", "tested at": "1 µM", "remaining binding [%]": 100}
{"SMILES": "COc1cc(-c2cn(C3CCc4ccccc4N(CC(F)(F)F)C3=O)nn2)ccc1-n1ccc(C)n1 (stereo not drawn)", "observed": "cell-free assay", "technique": "competition with immobilised ligand", "tested at": "1 µM", "remaining binding [%]": 100}
{"SMILES": "CCN1CCN(Cc2ccc(C(=O)Nc3ccc(C)c(Oc4ccc5c(c4)CC(=O)N5)c3)cc2C(F)(F)F)CC1", "observed": "binding", "technique": "competition with immobilised ligand", "tested at": "1 µM", "remaining binding [%]": 100}
{"SMILES": "C[C@H]1CCN(c2nccc(-c3cnn4ncccc34)n2)C1", "observed": "binding", "tested at": "1 µM", "remaining binding [%]": 92}
{"SMILES": "CC(C)(C)c1ccc(-c2nc(CBr)nn2-c2cccc(O)c2)cc1", "observed": "cell-free assay", "technique": "competition with immobilised ligand", "tested at": "10 µM", "remaining binding [%]": 85}
{"SMILES": "C[C@@H]1CN(c2ccc3ncc(-c4ccc5[nH]nc(C6CC6)c5c4)n3n2)C[C@H](C)O1", "observed": "binding", "technique": "competition with immobilised ligand", "tested at": "0.5 µM", "remaining binding [%]": 100}
{"SMILES": "Cc1noc([C@H]2C[C@@H](c3ccc(C(F)(F)F)cc3)CN(C(=O)N3CCS(=O)(=O)C3)C2)n1", "observed": "cell-free assay", "technique": "competition with immobilised ligand", "tested at": "1 µM", "remaining binding [%]": 100}
{"SMILES": "c1cncc(-c2cccc(Nc3nccc(NC4CCCCC4)n3)c2)c1", "observed": "binding", "technique": "competition with immobilised ligand", "tested at": "10 µM", "remaining binding [%]": 99}
{"SMILES": "CN(c1nccc(-c2cnn3ncccc23)n1)C1CC1", "observed": "binding", "tested at": "1 µM", "remaining binding [%]": 100}
{"SMILES": "O=C(NCCCN1CCOCC1)c1ccc(Nc2ncc(Cl)c(-c3ccc(Cl)s3)n2)cc1", "observed": "binding", "technique": "competition with immobilised ligand", "tested at": "1 µM", "remaining binding [%]": 100}
{"SMILES": "CN(C)C(=O)Cn1cc(-c2nc([C@@](C)(c3ccc(-c4cnc(N)nc4)cc3)C3CC3)no2)cn1", "observed": "cell-free assay", "technique": "competition with immobilised ligand", "tested at": "1 µM", "remaining binding [%]": 99}
{"SMILES": "CN(CCCC(F)(F)F)c1nccc(-c2cnn3ncccc23)n1", "observed": "binding", "tested at": "1 µM", "remaining binding [%]": 100}
{"SMILES": "CCc1ccccc1C(=O)Nc1n[nH]c2c(C)c(F)c(C3C(C#N)=C(C)N(C)C(C)=C3C#N)cc12", "observed": "cell-free assay", "technique": "competition with immobilised ligand", "tested at": "1 µM", "remaining binding [%]": 30}
{"SMILES": "c1cnn2ncc(-c3ccnc(N4CCC45COC5)n3)c2c1", "observed": "binding", "tested at": "1 µM", "remaining binding [%]": 100}
{"SMILES": "O=C(c1ccc(Nc2ncc(Cl)c(-c3ccc(Cl)s3)n2)cc1)N1CCC(N2CCCC2)CC1", "observed": "binding", "technique": "competition with immobilised ligand", "tested at": "1 µM", "remaining binding [%]": 100}
{"SMILES": "COc1cnc(Nc2cccc(S(N)(=O)=O)c2)nc1N1CCN(c2ccccc2)C(=O)C1", "observed": "binding", "technique": "competition with immobilised ligand", "tested at": "1 µM", "remaining binding [%]": 92}
